Measured values as given in ChEMBL document CHEMBL1828605, “Synthesis, antiviral activity, cytotoxicity and cellular pharmacology of l-3'-azido-2',3'-dideoxypurine nucleosides” (Eur J Med Chem, 2011).
pEC50, pIC50, pKd: −log10 of the molar value.

Assays:
CCRF-CEM = test: Cytotoxicity against human CEM cells after 6 days by trypan blue exclusion assay; assay type: cell-based; settings: 144 h
PBMC [1] = test: Cytotoxicity against phytohemagglutininin-stimulated human PBMC after 6 days by trypan blue exclusion assay; assay type: cell-based; settings: 144 h
Hepatitis B virus = test: Antiviral activity against Hepatitis B virus infected in human HepAD38 assessed as reduction of viral DNA level on day 7 by quantitative-PCR assay analysis; assay type: functional, organism-based
Vero = test: Cytotoxicity against african green monkey Vero cells after 3 days by hemocytometry; assay type: cell-based; settings: Chlorocebus sabaeus, 72 h
[2] = Cytotoxicity against human HepAD38 cells; assay type: cell-based
[3] = target: Human immunodeficiency virus type 1 reverse transcriptase (Human immunodeficiency virus 1) (UniProt Q72547); test: Ratio Kpol to Kd for wild type HIV 1 reverse transcriptase
In short: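 Pre-steady-state single-turnover incorporation by purified WT HIV-1 RT (200 nM, final), pre-incubated with 20 nM T/P substrate, then mixed with nucleotide at varying concentrations plus metal ions. Reaction at 37 °C in 50 mM Tris-HCl pH 7.5, 50 mM KCl, 10 mM MgCl₂. Aliquots quenched in gel loading buffer at 1-60 min. 20mer→21mer conversion quantified on gel. k_obs from burst fit, k_pol and K_d from hyperbolic fit, efficiency taken as k_pol/K_d.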

[4] = system: Human immunodeficiency virus 1; test: Antiviral activity against HIV1 LAV1 infected in phytohemagglutininin-stimulated human PBMC assessed as RT level after 6 days by microdilution plate assay; assay type: functional, organism-based
[5] = target: Human immunodeficiency virus type 1 reverse transcriptase (Human immunodeficiency virus 1) (UniProt Q72547); test: Selectivity ratio of Kpol to Kd for dCTP to Kpol to Kd for compound at HIV1 reverse transcriptase
[6] = target: Human immunodeficiency virus type 1 reverse transcriptase (Human immunodeficiency virus 1, UniProt Q72547); test: Binding affinity to HIV1 reverse transcriptase assessed as L-3'-azido-NTP incorporation in nascent DNA
[7] = target: Human immunodeficiency virus type 1 reverse transcriptase (Human immunodeficiency virus 1) (UniProt Q72547); test: Selectivity ratio of Kpol to Kd for dATP to Kpol to Kd for compound at HIV1 reverse transcriptase
PBMC [8] = test: Drug metabolism in human phytohemagglutininin-stimulated human PBMC assessed as 30-azido-20,30-dideoxy-b-L-adenosine level per 10^6 cells at 50 uM after 4 hrs by LC-MS/MS analysis; assay type: ADME, cell-based
In short: (§1)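 PHA-activated human PBM cells incubated with nucleoside at 50 μM for 4 h at 37 °C, then PBS-washed. Intracellular nucleoside and nucleotide metabolites were extracted with 60% ice-cold methanol, dried, redissolved in HPLC mobile phase, and quantified by LC-MS/MS.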

PBMC [9] = test: Drug metabolism in human phytohemagglutininin-stimulated human PBMC assessed as 30-azido-20,30-dideoxy-b-L-adenosine triphosphate level per 10^6 cells at 50 uM after 4 hrs by LC-MS/MS analysis; assay type: ADME, cell-based; in short: as §1
PBMC [10] = test: Drug metabolism in human phytohemagglutininin-stimulated human PBMC assessed as 30-azido-20,30-dideoxy-b-L-adenosine diphosphate level per 10^6 cells at 50 uM after 4 hrs by LC-MS/MS analysis; assay type: ADME, cell-based; in short: as §1
PBMC [11] = test: Drug metabolism in human phytohemagglutininin-stimulated human PBMC assessed as 30-azido-20,30-dideoxy-b-L-adenosine monophosphate level per 10^6 cells at 50 uM after 4 hrs by LC-MS/MS analysis; assay type: ADME, cell-based; in short: as §1
PBMC [12] = test: Drug metabolism in human phytohemagglutininin-stimulated human PBMC assessed as 9-(3-azido-2,3-dideoxy-b-L-ribofuranosyl)-2-amino-6-chloropurine diphosphate level per 10^6 cells at 50 uM after 4 hrs by LC-MS/MS analysis; assay type: ADME, cell-based; in short: as §1
PBMC [13] = test: Drug metabolism in human phytohemagglutininin-stimulated human PBMC assessed as 9-(3-azido-2,3-dideoxy-b-L-ribofuranosyl)-2-amino-6-chloropurine level per 10^6 cells at 50 uM after 4 hrs by LC-MS/MS analysis; assay type: ADME, cell-based; in short: as §1
PBMC [14] = test: Drug metabolism in human phytohemagglutininin-stimulated human PBMC assessed as 9-(3-azido-2,3-dideoxy-b-L-ribofuranosyl)-2-amino-6-chloropurine monophosphate level per 10^6 cells at 50 uM after 4 hrs by LC-MS/MS analysis; assay type: ADME, cell-based; in short: as §1
PBMC [15] = test: Drug metabolism in human phytohemagglutininin-stimulated human PBMC assessed as compound level per 10^6 cells at 50 uM after 4 hrs by LC-MS/MS analysis; assay type: ADME, cell-based
PBMC [16] = test: Drug metabolism in human phytohemagglutininin-stimulated human PBMC assessed as 9-(3-azido-2,3-dideoxy-b-L-ribofuranosyl)-2-amino-6-chloropurine triphosphate level per 10^6 cells at 50 uM after 4 hrs by LC-MS/MS analysis; assay type: ADME, cell-based; in short: as §1
[17] = Hepatitis B virus, HePAD38, 168 h
[18] = Human immunodeficiency virus 1, LAV1, 144 h

## Nc1ccn([C@@H]2CS[C@H](CO)O2)c(=O)n1 [LAMIVUDINE]
CCRF-CEM
  pIC50: < 4.00
PBMC [1]
  pIC50: < 4.00
Hepatitis B virus; [17]
  pEC50: 7.22
Vero
  pIC50: < 4.00
[2]
  Activity: Non-toxic

## Nc1ncnc2c1ncn2[C@H]1C[C@H](O)[C@@H](COP(=O)(O)OP(=O)(O)OP(=O)(O)O)O1
[3]
  Ratio: 455 µM⁻¹ min⁻¹

## Cc1cn([C@H]2C[C@H](N=[N+]=[N-])[C@@H](CO)O2)c(=O)[nH]c1=O (stereo in doubt; 27) [ZIDOVUDINE]
Hepatitis B virus
  pEC50: < 4.00
[4]
  pEC50: < 4.00
  EC90: > 100 µM
[2]
  Activity: Non-toxic

## Nc1ccn([C@@H]2CS[C@H](COP(=O)(O)OP(=O)(O)OP(=O)(O)O)O2)c(=O)n1 [LAMIVUDINE TRIPHOSPHATE]
[5]
  Selectivity ratio: 11.9
[6]
  pKd: 6.89
[3]
  Ratio: 5.46 µM⁻¹ min⁻¹

## [N-]=[N+]=N[C@@H]1C[C@@H](n2cnc3c(O)nc(N)nc32)O[C@H]1COP(=O)(O)OP(=O)(O)OP(=O)(O)O
[6]
  pKd: 6.64

## Nc1ccn([C@H]2C[C@H](O)[C@@H](CO)O2)c(=O)n1 [DOXECITINE]
[6]
  pKd: 5.96
[3]
  Ratio: 65 µM⁻¹ min⁻¹

## [N-]=[N+]=N[C@@H]1C[C@@H](n2cnc3c(N)nc(N)nc32)O[C@H]1COP(=O)(O)OP(=O)(O)OP(=O)(O)O
[7]
  Selectivity ratio: 7340
[6]
  pKd: 5.64
[3]
  Ratio: 0.062 µM⁻¹ min⁻¹

## Cc1cn([C@H]2C[C@H](N=[N+]=[N-])[C@@H](CO)O2)c(=O)[nH]c1=O (stereo in doubt) [ZIDOVUDINE]
Hepatitis B virus
  pEC50: < 5.00

## CCOC(=O)[C@H](C)NP(=O)(OC[C@@H]1O[C@H](n2cc(C)c(=O)[nH]c2=O)C[C@H]1N=[N+]=[N-])Oc1ccccc1 (stereo not given in full)
CCRF-CEM
  pIC50: < 4.00
PBMC [1]
  pIC50: < 4.00
Hepatitis B virus; [17]
  pEC50: < 4.00
[4]; [18]
  pEC50: < 4.00
  EC90: > 100 µM
Vero
  pIC50: < 4.00
[2]
  Activity: Non-toxic

## CCOC(=O)[C@H](C)NP(=O)(OC[C@@H]1O[C@H](n2cnc3c(O)nc(N)nc32)C[C@H]1N=[N+]=[N-])Oc1ccccc1 (stereo not given in full)
CCRF-CEM
  pIC50: < 4.00
PBMC [1]
  pIC50: < 4.00
Hepatitis B virus; [17]
  pEC50: < 4.00
[4]; [18]
  pEC50: < 4.00
  EC90: > 100 µM
Vero
  pIC50: < 4.00
[2]
  Activity: Non-toxic

## [N-]=[N+]=N[C@@H]1C[C@@H](n2cnc3c(N)ncnc32)O[C@H]1COP(=O)(O)OP(=O)(O)OP(=O)(O)O
[7]
  Selectivity ratio: 19800
[6]
  pKd: 4.82
[3]
  Ratio: 0.023 µM⁻¹ min⁻¹

## CCOC(=O)[C@H](C)NP(=O)(OC[C@@H]1O[C@H](n2cnc3c(N)nc(N)nc32)C[C@H]1N=[N+]=[N-])Oc1ccccc1 (stereo not given in full)
CCRF-CEM
  pIC50: < 4.00
PBMC [1]
  pIC50: < 4.00
Hepatitis B virus; [17]
  pEC50: < 4.00
[4]; [18]
  pEC50: 4.80
  EC90: > 100 µM
Vero
  pIC50: < 4.00
[2]
  Activity: Non-toxic

## CCOC(=O)[C@H](C)NP(=O)(OC[C@@H]1O[C@H](n2cnc3c(N)ncnc32)C[C@H]1N=[N+]=[N-])Oc1ccccc1 (stereo not given in full)
CCRF-CEM
  pIC50: < 4.00
PBMC [8]
  Activity: 7500 fmol
PBMC [1]
  pIC50: < 4.00
Hepatitis B virus; [17]
  pEC50: < 4.00
PBMC [9]
  Activity: 7400 fmol
[4]; [18]
  pEC50: 5.85
  EC90: 15.6 µM
PBMC [10]
  Activity: 1200 fmol
Vero
  pIC50: < 4.00
PBMC [11]
  Activity: 4200 fmol
[2]
  Activity: Non-toxic

## Cc1cn([C@H]2C[C@H](N=[N+]=[N-])[C@@H](CO[P@](=O)(O)O[P@](=O)(O)OP(=O)(O)O)O2)c(=O)[nH]c1=O (single isomer, unassigned) [ZIDOVUDINE TRIPHOSPHATE]
[6]
  pKd: 4.26

## CCOC(=O)[C@H](C)NP(=O)(OC[C@@H]1O[C@H](n2cnc3c(Cl)nc(N)nc32)C[C@H]1N=[N+]=[N-])Oc1ccccc1 (stereo not given in full)
CCRF-CEM
  pIC50: 4.64
PBMC [1]
  pIC50: 4.15
Hepatitis B virus; [17]
  pEC50: < 4.00
[4]; [18]
  pEC50: 4.78
  EC90: 55.9 µM
PBMC [12]
  Activity: 190 fmol
Vero
  pIC50: < 4.00
PBMC [13]
  Activity: 49 fmol
PBMC [14]
  Activity: 430 fmol
PBMC [15]
  Activity: 12 fmol
[2]
  Activity: Non-toxic
PBMC [16]
  Activity: 10 fmol

## CCOC(=O)[C@H](C)NP(=O)(OC[C@@H]1O[C@H](n2cnc3c(Cl)ncnc32)C[C@H]1N=[N+]=[N-])Oc1ccccc1 (stereo not given in full)
CCRF-CEM
  pIC50: 5.24
PBMC [1]
  pIC50: 4.16
Hepatitis B virus; [17]
  pEC50: < 4.00
[4]; [18]
  pEC50: 4.78
  EC90: 83.1 µM
Vero
  pIC50: < 4.00
[2]
  Activity: Non-toxic
